# Screening results as filed in PubChem.
# A selection: hits, their analogues and other compounds. The true share with any hit is near 3.1%.
# HSF1 inh = HSF1 inhibitors in luciferase reporter cells, primary screen, cell-based, NIH3T3, luminescence; activity change, negative = inhibition, % at 7.5 µM (by protocol); AID 2098, 2009; 300,000 tested, 0.77% active; NIH3T3-HGL HSE-luciferase, MG132-induced, luminescence 8 h; stronger effect = lower value;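 active = more than half of replicate wells show activity change below -50%, luminescence cut by over half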;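 note: luciferase reports HSF-1 transcriptional activity via heat shock element; 0% = median of DMSO wells and -100% = zero luminescence signal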
# Tb hexokinase = Trypanosoma brucei hexokinase 1 inhibitors, primary screen, biochemical, G6PDH-coupled NADH absorbance, MLSCN library; hexokinase 1 [Trypanosoma brucei]; recombinant TbHK1, G6PDH-coupled NADH A340; inhibition, % at 10 µM; 220,000 tested, 0.11% active; AID 1430, 2008;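 active = inhibition of 50% or more in the single-dose primary screen; inactive = inhibition below 50%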
# Hsp70 act = Hsp70 transcriptional activators, primary screen, cell-based, HeLa, Hsp70 promoter luciferase, luminescence, 10 µM; HeLa Hsp70 promoter luciferase reporter; scaled: vehicle 0, proteasome-inhibitor control 100%; activation, % at 10 µM; AID 1203, 2008; 200,000 tested, 0.04% active;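 active = activation above the mean across all tested compounds plus 3 SD, cutoff set per campaign, cut at about 5.5% in these data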;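 note: 100% = MG132 at 30 µM as the positive control and 0% = DMSO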
# HSF-1 act = HSF-1 activators, primary screen, NIH3T3-HGL cells, MG132 stress, luminescence, single point | NIH3T3-HGL HSF-1 luciferase reporter, 8 h; 100% = twice DMSO control signal | 300,000 tested, 1.7% active | AID 504408, 2011 | activation, % at 9 µM;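 active = mean replicate activation of at least 50% with a set share of replicates each reaching 50%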;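 note: 0% = median of the neutral control wells and 100% = twice that signal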
# HSP90 refold inh = HSP90 inhibitors, primary screen, cell lysate, luminescence; Heat shock protein HSP 90 (rabbit reticulocyte lysate; luciferase refolding); Rabbit reticulocyte lysate, luciferase refolding luminescence, 3 h; inhibition, % at 5.6 µM; 290,000 tested, 0.91% active; AID 1789, 2009;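 active = inhibition above the screen-wide mean plus 3 SD, computed separately per campaign, cut at about 16% in these data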;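 note: 0% = DMSO wells and 100% = 60 µM geldanamycin wells; inhibitors lower the luminescence because luciferase stays unfolded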
# HKDC1 inhibitor = HKDC1 hexokinase inhibitors, primary screen, biochemical, fluorescence, uHTS | Q2TB90 | recombinant HKDC1, G6PDH/diaphorase resazurin coupled fluorescence | inhibition, % at 20 µM | 340,000 tested, 0.16% active;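 active = inhibition above about 35% when tested at 20 µM, limit read from the data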;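 note: plate controls were DMSO wells with enzyme for no effect and DMSO wells lacking enzyme for full effect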
#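 Assay system: recombinant HKDC1 hexokinase; detection: coupled resazurin fluorescence, excitation 525 nm, emission 613 nm; benchmarks: DMSO-plus-enzyme-mix negative control, buffer-substituted positive control; compound dosing: single 20 µM dose; schedule: 90 min at room temperature in dark; also added: glucose plus 1 mM ATP as hexokinase substrates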
# The depositor's hits bear a star; x = no result shown.
SMILES,HSF1 inh,Tb hexokinase,Hsp70 act,HSF-1 act,HSP90 refold inh,HKDC1 inhibitor
Cc1ccc(C(=O)N/C(=C\c2ccc(-c3ccc(Br)cc3)o2)C(=O)NCCCN(C)C)cc1,-97*,-7,0,-98,-1,-2
COc1cccc(C(=O)NNC(=S)NC2CCCCC2)c1,10,3,0,28,-3,-7
O=C(/C(=C(/[O-])c1ccccc1)[n+]1ccccc1)c1ccc([N+](=O)[O-])cc1,-3,-23,0,5,-1,-9
COc1cc(NC(=O)CCc2c(C)noc2C)c(Cl)cc1C(=O)O,x,x,x,x,x,-2
Clc1ccccc1-c1ncc2ccccn12,129,-11,0,168*,0,-4
COC(=O)[C@@]12CCCCN1[C@H](c1ccc(-c3ccc(C(C)=O)cc3)cc1)[C@@H]1C(=O)N(C)C(=O)[C@@H]12,2,x,x,11,x,11
COc1cccc(CNc2ccc(Br)cn2)c1O,181,-7,0,272*,8,8
CN(C)c1ccc(-n2cccc2/C=C/[N+](=O)[O-])cc1,68,-1,1,95*,9,10
O=C(Cc1c(F)cccc1Cl)NNC(=O)c1ccc(Br)s1,x,x,x,x,x,0
O=C(NCCc1ccc(Cl)cc1)c1ccc2c(c1)OCO2,64,x,x,99*,1,-4
COc1ccccc1/C=C/C(=O)c1cc(Br)ccc1OC(=O)c1ccco1,76,-7,0,103*,4,23
CC1(C)C=C2C(=NN(c3ccccc3)C(N)=C2C#N)CO1,-71*,x,x,-78,-1,17
CCOc1ncccc1C(=O)N(C)CC1COc2ccccc2O1 (centres undefined),97,-7,0,175*,1,-2
CCOc1cc(C(c2c(C)[nH][nH]c2=O)c2c(C)[nH][nH]c2=O)ccc1OCc1ccc([N+](=O)[O-])cc1,95,4,0,129*,2,8
COc1ccc(C(=O)NN2CCOCC2)cc1,-5,x,x,4,3,-6
COc1ccc(C(CNC(=O)Cc2cccs2)N(C)C)cc1 (centres undefined),8,x,x,4,0,-3
CCOC(=O)c1cccc(NC(=O)CCS(=O)(=O)c2ccc(Br)s2)c1,-92*,-2,-1,-93,8,3
Cc1ccc(OC(=O)c2ccc(C)c(C)c2)cn1,31,-4,0,54*,3,2
COc1ccccc1C=NN=C1c2ccccc2-c2ccccc21,x,x,x,x,x,-2
O=C(Nc1nc(-c2cccs2)cs1)c1cccc(S(=O)(=O)N2CCCCCC2)c1,-61*,-1,0,-70,2,1
CCN(c1ccccc1)S(=O)(=O)c1ccc(Cl)c(NC(=O)COC(=O)c2cccc(OC)c2O)c1,53,-5,1,59*,-4,-9
CC(C)Cc1ccc(C#N)c(SCC(N)=O)n1,-59*,3,0,-69,-3,-14
Cc1cc(C)c(NC(=O)CSc2nncn2-c2cccnc2)c(C)c1,-54*,0,0,-61,-6,-14
C[C@@H]1CN([C@@H](C)CO)C(=O)c2cc(NS(C)(=O)=O)ccc2O[C@@H]1CN(C)Cc1ccc(C(F)(F)F)cc1,x,x,x,x,x,1
COc1cccc(N2C(=O)N(c3ccccc3)C3CS(=O)(=O)CC32)c1 (centres undefined),-84*,-2,0,-88,-2,-14
SMILES,HSF1 inh,Tb hexokinase,Hsp70 act,HSF-1 act,HSP90 refold inh,HKDC1 inhibitor
O=C1C=C(C2OC(CO)C(O)C2O)C(=O)N1 (centres undefined),x,x,x,x,x,-6
Cc1cc(C)c2[nH]c(=O)c(CN(CC3CCCO3)S(=O)(=O)c3ccc4c(c3)OCCO4)cc2c1 (centres undefined),24,-7,0,59*,-1,15
O=C(c1ccc(Cl)cc1)C(CN1CCCCC1)c1ccccc1 (centres undefined),86,x,x,107*,-1,12
Cc1cc(C)c(NC(N)=S)c(C)c1,-1,36,x,0,4,2
O=C(/C(=C(\[O-])c1ccccc1)[n+]1ccc2ccccc2c1)c1ccc([N+](=O)[O-])cc1,-64*,-26,0,-72,0,-13
O=C(COC(=O)c1ccccc1Nc1ccc(SC(F)F)cc1)NC1CC1,53,30,0,79*,-6,-4
CCN(c1ccccc1)S(=O)(=O)c1ccc(Cl)c(NC(=O)Nc2ccc(Cl)cc2C#N)c1,18,2,0,21,-8,-3
N=c1c(C(=O)NC2CCCC2)cc2c(=O)n3ccccc3nc2n1Cc1ccccc1,-91*,x,x,-93,-3,1
O=C(NCC(=O)N1CCN(S(=O)(=O)c2c(F)cccc2F)CC1)c1ccccc1F,x,x,x,x,x,2
O=C(CSc1nc(C2CCCCC2)nc2ccccc12)NCc1ccco1,37,6,0,59*,0,-5
Cc1cc(C)c(C(=O)N2CCC(N3CCC(C(=O)NC(C)C)CC3)CC2)o1,3,x,x,3,2,-6
O=C(CSc1nnc(NC(=O)C2CCC2)s1)Nc1ccccc1Br,2,x,x,14,0,-3
CC(C)C[C@@H](CC#N)N1CCN(Cc2ccccc2)CCC1=O,-61*,x,x,-69,-4,-2
Cc1cc(/C=C(/C#N)c2cccc(Cl)c2)c(C)n1C,32,0,0,67*,1,-11
COc1cccc(/C=C/C(=O)Oc2ccc(C(=O)c3ccc(F)cc3)cc2)c1,-4,-1,0,8,2,-5
COc1ccc(-c2nc(-c3cccs3)c(-c3cccs3)[nH]2)cc1OC,13,-30,1,12,0,2
O=C(COC(=O)Cc1c(Cl)cccc1Cl)Nc1ccc(OC(F)(F)F)cc1,-84*,0,0,-86,-4,6
O=C(Cc1c[nH]c2ccccc12)Nc1nccs1,5,-2,0,-1,1,4
CCc1cc(C(=O)NCC(C)(C)N2CCOCC2)sc1C,-68*,x,x,-76,x,-3
CCOc1cccc(-c2c(C(=O)N/N=C/c3cccs3)nnn2-c2nonc2N)c1,-4,x,x,7,0,2
CCN(CC)CCc1nc(-c2ccccc2)no1,x,x,x,x,x,-3
Cc1ccc(S(=O)(=O)Nc2ccc3c4c(cccc24)CC3)c(C)c1,-3,1,0,4,-2,0
